Measurements collected from several papers.
Lines come from different studies, so protocols differ.
RPS6KA1: Ribosomal protein S6 kinase alpha-1 (RPS6KA1, Homo sapiens, UniProt Q15418)
RPS6KA1 C-terminal kinase domain: Ribosomal protein S6 kinase alpha-1, C-terminal kinase domain (RPS6KA1, Homo sapiens, UniProt Q15418)
RPS6KA1 N-terminal kinase domain: Ribosomal protein S6 kinase alpha-1, N-terminal kinase domain (RPS6KA1, Homo sapiens, UniProt Q15418)

Cc1cnc(NC2CCOCC2)nc1-n1cnc(C(=O)NC(CN)c2cc(F)cc(Cl)c2)c1 (centres unmarked) — remaining activity (RPS6KA1; enzyme activity, inhibitor, radiometric; 1 µM): 44%
CNC(=O)c1ccc(Nc2ncc(C(F)(F)F)c(NCc3nccnc3N(C)S(C)(=O)=O)n2)cc1 — remaining binding (RPS6KA1 C-terminal kinase domain; cell-free assay, competition with immobilised ligand; 0.1 µM): 71%
COc1cc2ncnc(Nc3ccc(Oc4ccccc4)cc3C)c2cc1OC — inhibition (RPS6KA1; enzyme activity, inhibitor; 1 µM): 6%
CC(C)(C)c1nc2c(s1)c1nc(N)ncc1c1ccc(NS(=O)(=O)c3c(F)cccc3F)c(F)c12 — remaining activity (RPS6KA1; enzyme activity, inhibitor, radiometric; 1 µM): 107%
COc1cc2ncnc(Nc3ccc(F)c(Cl)c3)c2cc1OCCCN1CCOCC1 — remaining signal (RPS6KA1; cell-free assay; 0.5 µM): 97.3%
c1ccc(CNc2nc(N3CCOc4ccccc43)nc3c2CCCC3)cc1 — inhibition (RPS6KA1 C-terminal kinase domain; target engagement in cells, inhibitor, chemoproteomics; 20 mM): -6.9%
CN(C)c1nccc(-c2cnn3ncccc23)n1 — remaining binding (RPS6KA1 N-terminal kinase domain; binding, competition with immobilised ligand; 1 µM): 100%
Cc1sc(C(=O)NC2COC2)cc1-n1cc(NC(=O)Nc2c(F)cccc2Cl)cn1 — remaining activity (RPS6KA1; enzyme activity, inhibitor; 10 µM): 93.2%
Cc1cnn2ncc(-c3ccnc(N(C)C)n3)c2c1 — remaining binding (RPS6KA1 C-terminal kinase domain; binding, competition with immobilised ligand; 1 µM): 64%
Cc1ccc(Nc2nccc(N(C)c3ccc4c(C)n(C)nc4c3)n2)cc1S(N)(=O)=O — remaining activity (RPS6KA1; enzyme activity, inhibitor; 0.5 µM): 92.8%
N#CC1(c2ccccn2)CCN(Cc2cc(C(=O)N3CCCC3)c(=O)n3ccccc23)CC1 — remaining binding (RPS6KA1 N-terminal kinase domain; cell-free assay, competition with immobilised ligand; 1 µM): 100%
Cn1cncc1C1=CN(c2ncnc3[nH]cnc23)CCS1 — inhibition (RPS6KA1; enzyme activity, inhibitor, radiometric; 50 nM): 13%
Nc1ncnc2occ(-c3ccc(NC(=O)Nc4cc(C(F)(F)F)ccc4F)cc3)c12 — remaining signal (RPS6KA1 N-terminal kinase domain; cell-free assay, inhibitor; 20 µM): 2%
CN1CC(Oc2cnc(C#N)cc2-c2ccn3nc(NC(=O)C4CC4)cc3c2)C1 — inhibition (RPS6KA1; enzyme activity, inhibitor; 1 µM): 31%
C=CC(=O)Nc1cc(Nc2nccc(Nc3cc(Cl)c(F)cc3C(C)(C)O)n2)c(OC)cc1N1CC[C@@H](N(C)C)C1 — inhibition (RPS6KA1; enzyme activity, inhibitor; 1 µM): 9%
FC(F)c1nc2ccccc2n1-c1nc(N2CCOCC2)nc(N2CCOCC2)n1 — remaining activity (RPS6KA1; enzyme activity, inhibitor; 10 µM): 95%
COc1cc(Nc2cnc(C#N)c(O[C@H](C)CN(C)C)n2)ncc1-c1cnn(C)c1 — remaining activity (RPS6KA1; enzyme activity, inhibitor, radiometric; 10 µM): 14%
Nc1nc(Nc2ccccc2)sc1C(=O)c1c(F)cccc1F — remaining activity (RPS6KA1; enzyme activity, inhibitor; 10 µM): 29%
CO[C@H]1CC[C@H](CNc2ccc(S(=O)(=O)NC(=O)c3ccc(N4CCN(CC5=C(c6ccc(Cl)cc6)CC(C)(C)CC5)CC4)cc3Oc3cnc4[nH]ccc4c3)cc2[N+](=O)[O-])CC1 — remaining binding (RPS6KA1 C-terminal kinase domain; cell-free assay, competition with immobilised ligand; 1 µM): 73%
CNC(=O)c1cc(Oc2ccc(NC(=O)Nc3ccc(Cl)c(C(F)(F)F)c3)cc2)ccn1 — inhibition (RPS6KA1; enzyme activity, inhibitor; 10 µM): 25%
Cc1ccc(C(=O)Nc2ccc(CN3CCN(C)CC3)c(C(F)(F)F)c2)cc1C#Cc1cnc2cccnn12 — remaining activity (RPS6KA1; enzyme activity, inhibitor; 23.5 nM): 80%
O=C(N[C@H]1CCCCC/C=C\C2C[C@@]2(C(=O)O)NC(=O)[C@@H]2C[C@@H](Oc3ccncc3)CN2C1=O)OC1CCCC1 (some centres unmarked) — remaining binding (RPS6KA1 N-terminal kinase domain; binding, competition with immobilised ligand; 1 µM): 100%
Oc1cccc(-c2nc(N3CCOCC3)c3oc4ncccc4c3n2)c1 — remaining activity (RPS6KA1; enzyme activity, inhibitor; 10 µM): 101%
C#Cc1cccc(Nc2ncnc3cc(OCCOC)c(OCCOC)cc23)c1 — remaining signal (RPS6KA1; cell-free assay; 0.5 µM): 97.6%
c1cnn2ncc(-c3ccnc(N4CCC45COC5)n3)c2c1 — remaining binding (RPS6KA1 C-terminal kinase domain; binding, competition with immobilised ligand; 1 µM): 56%
C[S+]([O-])c1ccc(-c2nc(-c3ccncc3)c(-c3ccc(F)cc3)[nH]2)cc1 (centres unmarked) — remaining signal (RPS6KA1; cell-free assay; 0.5 µM): 99.9%
CC/C(=N\NC(=O)NCc1cccc(O)c1)c1ccc(O)c(C)c1O — inhibition (RPS6KA1; enzyme activity, inhibitor; 0.1 µM): 72.1%
COc1cc(/C=C/C(=O)CC(=O)/C=C/c2ccc(O)c(OC)c2)ccc1O — activity vs control (RPS6KA1; enzyme activity, inhibitor; 1 µM): 53%
CCN(CC)c1ccc(C2=NNC(=O)CC2C)cc1[N+](=O)[O-] (centres unmarked) — remaining activity (RPS6KA1; enzyme activity, inhibitor; 10 µM): 101%
O=C(Nc1cnc(Oc2ccc(F)cc2)nc1)N1CCc2ncccc2[C@@H]1c1ccc(F)cc1 — remaining binding (RPS6KA1 N-terminal kinase domain; cell-free assay, competition with immobilised ligand; 1 µM): 71%
CC(C)(C)C(=O)c1sc(NC2CCCCC2)nc1N — remaining activity (RPS6KA1; enzyme activity, inhibitor; 10 µM): 89%
Cc1ccc(C(=O)NCc2ccsc2)cc1C#Cc1cn(C(C)C)c2ncnc(N)c12 — activity vs control (RPS6KA1; enzyme activity, inhibitor; 1 µM): 101%
Cc1cc(C)c(-n2ccn3nc(-c4cccnc4)cc23)cc1NC(=O)c1cc(C#N)cc(S(F)(F)(F)(F)F)c1 — remaining binding (RPS6KA1 N-terminal kinase domain; cell-free assay, competition with immobilised ligand; 0.1 µM): 97%
O=C1NC(=O)c2cc(Nc3ccc(F)cc3)c(Nc3ccc(F)cc3)cc21 — remaining signal (RPS6KA1; cell-free assay; 0.5 µM): 97.7%
CCS(=O)(=O)c1cc2cc(C[C@@](O)(CC(C)(C)c3ccc(F)cc3C(N)=O)C(F)(F)F)[nH]c2cn1 — remaining binding (RPS6KA1 C-terminal kinase domain; cell-free assay, competition with immobilised ligand; 1 µM): 0%
Cc1ccc(NC(=O)c2ccc(C)c(C(F)(F)F)c2)cc1C#Cc1nn(C2CCC(O)CC2)c2ncnc(N)c12 (centres unmarked) — remaining signal (RPS6KA1; cell-free assay; 10 µM): 11%
CNc1cccc2cc(C(=O)Nc3ccc(C(=O)O)cc3)c(=O)[nH]c12 — inhibition (RPS6KA1; enzyme activity, inhibitor; 10 µM): 16%
N[C@H]1CCN(c2nccc(-c3cnn4ncccc34)n2)C1 — remaining binding (RPS6KA1 C-terminal kinase domain; binding, competition with immobilised ligand; 1 µM): 99%
CC(C)(O)c1cncc(-c2nc3ccc(F)cc3n2C2CC2)c1 — remaining binding (RPS6KA1 C-terminal kinase domain; cell-free assay, competition with immobilised ligand; 1 µM): 100%
C[C@@H]1CCN(C(=O)CC#N)C[C@@H]1N(C)c1ncnc2[nH]ccc12 — remaining signal (RPS6KA1; cell-free assay, inhibitor; 0.5 µM): 90.9%
C[C@@H]1CCN(c2nccc(-c3cnn4ncccc34)n2)C1 — remaining binding (RPS6KA1 N-terminal kinase domain; binding, competition with immobilised ligand; 1 µM): 100%
